Results published in ChEMBL document CHEMBL4340542, “Design, synthesis and biological evaluation of 4-aniline-thieno[2,3-d]pyrimidine derivatives as MNK1 inhibitors against renal cell carcinoma and nasopharyngeal carcinoma” (Bioorg Med Chem, 2019).

molecular target: MAP kinase-interacting serine/threonine-protein kinase 1 (Homo sapiens, UniProt Q9BUB5); test: Inhibition of human MNK1 using CREBtide substrate by gamma-[32P]-ATP competitive inhibition assay
Summary of the method: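 Run as the Eurofins KinaseProfiler radiometric assay, competitive with γ-[32P]-ATP. IC50 taken as the mean of independent experiments; the footnote gives two.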

Chain of MAP kinase-interacting serine/threonine-protein kinase 1 (Q9BUB5 whole entry): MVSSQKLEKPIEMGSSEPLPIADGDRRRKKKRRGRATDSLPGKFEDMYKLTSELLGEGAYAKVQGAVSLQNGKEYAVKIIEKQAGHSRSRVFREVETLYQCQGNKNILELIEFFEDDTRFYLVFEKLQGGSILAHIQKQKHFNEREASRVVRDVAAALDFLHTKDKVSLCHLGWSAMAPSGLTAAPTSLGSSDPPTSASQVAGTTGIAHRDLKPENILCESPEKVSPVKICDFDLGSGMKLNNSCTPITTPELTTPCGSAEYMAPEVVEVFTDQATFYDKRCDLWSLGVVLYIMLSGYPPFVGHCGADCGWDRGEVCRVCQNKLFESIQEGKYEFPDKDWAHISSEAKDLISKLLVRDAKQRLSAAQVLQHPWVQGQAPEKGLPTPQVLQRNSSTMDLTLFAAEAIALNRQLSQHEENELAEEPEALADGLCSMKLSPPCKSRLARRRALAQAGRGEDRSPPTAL

| IC50 [nM] | Compound |
| --- | --- |
| 1090 | CN1CCc2c(sc3ncnc(Nc4ccc(F)cc4F)c23)C1 |
| 1880 | COc1cccc(Nc2ncnc3sc4c(c23)CCN(S(=O)(=O)c2ccc(F)cc2F)C4)c1 |
| 1720 | CC(C)(C)OC(=O)N1CCc2c(sc3ncnc(Nc4ccc(F)cc4Br)c23)C1 |
| 1100 | COc1cc(F)ccc1Nc1ncnc2sc3c(c12)CCN(S(=O)(=O)c1ccccc1[N+](=O)[O-])C3 |
| 1400 | COc1ccc(S(=O)(=O)N2CCc3c(sc4ncnc(Nc5cccc(Cl)c5)c34)C2)cc1 |
| 1740 | O=S(=O)(c1ccc(F)cc1F)N1CCc2c(sc3ncnc(Nc4cccc(Cl)c4)c23)C1 |
| 2400 | Cc1cccc(Nc2ncnc3sc4c(c23)CCN(S(=O)(=O)c2ccc(F)cc2F)C4)c1 |
| 1650 | O=[N+]([O-])c1ccccc1S(=O)(=O)N1CCc2c(sc3ncnc(Nc4ccc(Cl)cc4)c23)C1 |
| 1850 | CN1CCc2c(sc3ncnc(Nc4ccc(Cl)cc4F)c23)C1 |
| 1500 | O=S(=O)(c1cccs1)N1CCc2c(sc3ncnc(Nc4cccc(F)c4)c23)C1 |
| 1280 | O=S(=O)(c1ccc(F)cc1F)N1CCc2c(sc3ncnc(Nc4ccc(F)cc4Br)c23)C1 |
| 2020 | COc1cccc(Nc2ncnc3sc4c(c23)CCN(S(=O)(=O)c2ccccc2[N+](=O)[O-])C4)c1 |
| 2020 | O=S(=O)(c1ccc(F)cc1F)N1CCc2c(sc3ncnc(Nc4cccc(F)c4)c23)C1 |
| 1890 | COc1ccc(S(=O)(=O)N2CCc3c(sc4ncnc(Nc5ccc(C)cc5Br)c34)C2)cc1 |
| 2060 | Cc1cccc(Nc2ncnc3sc4c(c23)CCN(S(=O)(=O)c2ccccc2[N+](=O)[O-])C4)c1 |
| 1510 | Brc1ccc(Nc2ncnc3sc4c(c23)CCCC4)cc1 |
| 2290 | Clc1cccc(Nc2ncnc3sc4c(c23)CCN(Cc2ccccc2)C4)c1 |
| 2220 | Cc1cccc(Nc2ncnc3sc4c(c23)CCN(C)C4)c1 |
| 1870 | CN1CCc2c(sc3ncnc(Nc4cccc(Cl)c4)c23)C1 |
| 1390 | O=S(=O)(c1cccs1)N1CCc2c(sc3ncnc(Nc4ccc(Br)cc4)c23)C1 |
| 1500 | O=S(=O)(c1ccc(F)cc1F)N1CCc2c(sc3ncnc(Nc4ccc(Cl)cc4)c23)C1 |
| 1690 | Brc1ccc(Nc2ncnc3sc4c(c23)CCN(Cc2ccccc2)C4)cc1 |
| 2160 | CC(C)(C)OC(=O)N1CCc2c(sc3ncnc(Nc4ccc(Cl)cc4F)c23)C1 |
| 1560 | Cc1ccc(Nc2ncnc3sc4c(c23)CCN(S(=O)(=O)c2cccs2)C4)c(Br)c1 |
| 2430 | Clc1cccc(Nc2ncnc3sc4c(c23)CCCC4)c1 |

| IC50 [nM] | Compound |
| --- | --- |
| 1080 | O=[N+]([O-])c1ccccc1S(=O)(=O)N1CCc2c(sc3ncnc(Nc4ccc(F)cc4F)c23)C1 |
| 1700 | COc1cccc(Nc2ncnc3sc4c(c23)CCCC4)c1 |
| 2140 | COc1ccc(S(=O)(=O)N2CCc3c(sc4ncnc(Nc5cccc(OC)c5)c34)C2)cc1 |
| 1100 | O=S(=O)(c1ccc(F)cc1F)N1CCc2c(sc3ncnc(Nc4ccc(F)cc4F)c23)C1 |
| 1680 | Cc1ccc(Nc2ncnc3sc4c(c23)CCN(S(=O)(=O)c2ccc(F)cc2F)C4)c(Br)c1 |
| 1620 | Clc1ccc(Nc2ncnc3sc4c(c23)CCCC4)cc1 |
| 1390 | COc1ccc(S(=O)(=O)N2CCc3c(sc4ncnc(Nc5cccc(F)c5)c34)C2)cc1 |
| 1460 | O=S(=O)(c1cccs1)N1CCc2c(sc3ncnc(Nc4ccc(F)cc4F)c23)C1 |
| 1730 | O=S(=O)(c1ccc(F)cc1F)N1CCc2c(sc3ncnc(Nc4ccc(Br)cc4)c23)C1 |
| 1630 | O=S(=O)(c1cccs1)N1CCc2c(sc3ncnc(Nc4ccc(Cl)cc4)c23)C1 |
| 1160 | O=[N+]([O-])c1ccccc1S(=O)(=O)N1CCc2c(sc3ncnc(Nc4ccc(F)cc4Br)c23)C1 |
| 1340 | COc1cc(F)ccc1Nc1ncnc2sc3c(c12)CCN(C(=O)OC(C)(C)C)C3 |
| 2190 | CC(C)(C)OC(=O)N1CCc2c(sc3ncnc(Nc4cccc(F)c4)c23)C1 |
| 2240 | CC(C)(C)OC(=O)N1CCc2c(sc3ncnc(Nc4ccc(Cl)cc4)c23)C1 |
| 940 | COc1cc(F)ccc1Nc1ncnc2sc3c(c12)CCN(S(=O)(=O)c1cccs1)C3 |
| 930 | COc1cc(F)ccc1Nc1ncnc2sc3c(c12)CCN(S(=O)(=O)c1ccc(F)cc1F)C3 |
| 1950 | COc1cccc(Nc2ncnc3sc4c(c23)CCN(C(=O)OC(C)(C)C)C4)c1 |
| 1310 | Fc1cc(Cl)ccc1Nc1ncnc2sc3c(c12)CCN(Cc1ccccc1)C3 |
| 2350 | COc1cccc(Nc2ncnc3sc4c(c23)CCN(S(=O)(=O)c2cccs2)C4)c1 |
| 1690 | CN1CCc2c(sc3ncnc(Nc4ccc(Br)cc4)c23)C1 |
| 1100 | Fc1ccc(Nc2ncnc3sc4c(c23)CCN(Cc2ccccc2)C4)c(F)c1 |
| 1650 | Cc1ccc(Nc2ncnc3sc4c(c23)CCN(S(=O)(=O)c2ccccc2[N+](=O)[O-])C4)c(Br)c1 |
| 1990 | O=[N+]([O-])c1ccccc1S(=O)(=O)N1CCc2c(sc3ncnc(Nc4cccc(F)c4)c23)C1 |
| 1920 | COc1cccc(Nc2ncnc3sc4c(c23)CCN(Cc2ccccc2)C4)c1 |
| 1540 | Clc1ccc(Nc2ncnc3sc4c(c23)CCN(Cc2ccccc2)C4)cc1 |

| IC50 [nM] | Compound |
| --- | --- |
| 1700 | Cc1ccc(Nc2ncnc3sc4c(c23)CCN(C(=O)OC(C)(C)C)C4)c(Br)c1 |
| 1570 | Cc1ccc(Nc2ncnc3sc4c(c23)CCN(Cc2ccccc2)C4)c(Br)c1 |
| 1360 | O=S(=O)(c1cccs1)N1CCc2c(sc3ncnc(Nc4ccc(Cl)cc4F)c23)C1 |
| 1640 | O=[N+]([O-])c1ccccc1S(=O)(=O)N1CCc2c(sc3ncnc(Nc4cccc(Cl)c4)c23)C1 |
| 1410 | COc1ccc(S(=O)(=O)N2CCc3c(sc4ncnc(Nc5cccc(C)c5)c34)C2)cc1 |
| 1820 | CN1CCc2c(sc3ncnc(Nc4ccc(Cl)cc4)c23)C1 |
| 1790 | Cc1cccc(Nc2ncnc3sc4c(c23)CCCC4)c1 |
| 2130 | Cc1cccc(Nc2ncnc3sc4c(c23)CCN(S(=O)(=O)c2cccs2)C4)c1 |
| 2180 | Fc1cccc(Nc2ncnc3sc4c(c23)CCCC4)c1 |
| 2110 | Cc1cccc(Nc2ncnc3sc4c(c23)CCN(Cc2ccccc2)C4)c1 |
| 1380 | O=S(=O)(c1cccs1)N1CCc2c(sc3ncnc(Nc4cccc(Cl)c4)c23)C1 |
| 2290 | COc1cccc(Nc2ncnc3sc4c(c23)CCN(C)C4)c1 |
| 1620 | CC(C)(C)OC(=O)N1CCc2c(sc3ncnc(Nc4ccc(F)cc4F)c23)C1 |
| 1250 | O=[N+]([O-])c1ccccc1S(=O)(=O)N1CCc2c(sc3ncnc(Nc4ccc(Br)cc4)c23)C1 |
| 930 | COc1cc(F)ccc1Nc1ncnc2sc3c(c12)CCN(C)C3 |
| 2040 | CN1CCc2c(sc3ncnc(Nc4cccc(F)c4)c23)C1 |
| 2170 | CC(C)(C)OC(=O)N1CCc2c(sc3ncnc(Nc4cccc(Cl)c4)c23)C1 |
| 1540 | O=S(=O)(c1ccc(F)cc1F)N1CCc2c(sc3ncnc(Nc4ccc(Cl)cc4F)c23)C1 |
| 970 | O=S(=O)(c1cccs1)N1CCc2c(sc3ncnc(Nc4ccc(F)cc4Br)c23)C1 |
| 1220 | COc1ccc(S(=O)(=O)N2CCc3c(sc4ncnc(Nc5ccc(Cl)cc5)c34)C2)cc1 |
| 2080 | Fc1cccc(Nc2ncnc3sc4c(c23)CCN(Cc2ccccc2)C4)c1 |
| 2500 | Cc1cccc(Nc2ncnc3sc4c(c23)CCN(C(=O)OC(C)(C)C)C4)c1 |
| 1260 | O=[N+]([O-])c1ccccc1S(=O)(=O)N1CCc2c(sc3ncnc(Nc4ccc(Cl)cc4F)c23)C1 |
